In ChEMBL document CHEMBL2151038, “Synthesis, characterization and biological evaluation of some novel 2,4-thiazolidinediones as potential cytotoxic, antimicrobial and antihyperglycemic agents” (Bioorg Med Chem Lett, 2012):
≈ marks a conversion by molar mass, not a printed value.

Columns and labels:
Artemia salina = test: Cytotoxicity in brine shrimps larvae assessed as mortality after 24 hrs; assay type: functional; conditions: read-out: ED50 (the source's name)
Procedure, shortened: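 Artemia salina nauplii hatched 38 h under constant aeration in sterile brine (sea salt 38 g/L, pH 8.5 with 1 N NaOH). Ten nauplii per vial were exposed to a range of compound concentrations at 37 °C for 24 h under incandescent light, alongside vehicle-treated controls. Survivors were counted, % lethality was taken from mean survivors versus control, and ED50 came from probit analysis.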

Klebsiella pneumoniae = test: Antibacterial activity against Klebsiella pneumoniae NCIM 5082 after 24 hrs by NCCLS agar well diffusion method; assay type: functional; conditions: NCIM 5082, 24 h
Procedure, shortened: (§1)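 Nutrient agar seeded with 0.1 mL bacterial suspension (10⁵ CFU/mL in 0.85% saline). 6 mm wells filled with 0.1 mL compound. Plates in triplicate, 37 ± 0.5 °C for 24 h. MIC = lowest concentration giving complete growth inhibition.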

Pseudomonas aeruginosa = test: Antibacterial activity against Pseudomonas aeruginosa NCIM 2036 after 24 hrs by NCCLS agar well diffusion method; assay type: functional; conditions: NCIM 2036, 24 h; procedure, shortened: as §1
Aspergillus niger = test: Antifungal activity against Aspergillus niger NCIM 548 after 48 hrs by NCCLS agar well diffusion method; assay type: functional; conditions: NCIM 548, 48 h
Procedure, shortened: (§2)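 Spore suspensions in sterile distilled water adjusted to 10⁶ CFU/mL, 0.1 mL spread on potato-dextrose agar. 6 mm wells received 0.1 mL compound in 1% DMSO (final 16–512 µg/mL). Controls: 1% DMSO and ketoconazole (16 µg/mL). Triplicate plates, 48 h at 28 ± 0.2 °C. MIC = lowest concentration completely inhibiting growth.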

Penicillium chrysogenum = test: Antifungal activity against Penicillium chrysogenum NCIM 738 after 48 hrs by NCCLS agar well diffusion method; assay type: functional; conditions: NCIM 738, 48 h; procedure, shortened: as §2
Rattus norvegicus [1] = test: Antihyperglycemic activity in streptozotocin-induced type 2 diabetic Wistar albino rat assessed as reduction in plasma glucose level at 50 mg/kg, po by glucometer; assay type: functional
Procedure, shortened: (§3)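 Wistar albino rats of either sex, 150–200 g, fasted 16 h. Diabetes induced by nicotinamide 150 mg/kg, then STZ 65 mg/kg in citrate buffer pH 4.5. Glucose confirmed after 48 h. Groups of six. Oral dosing as 0.25% sodium CMC suspension at 10, 30 or 50 mg/kg. Rosiglitazone was the reference. Retro-orbital plasma glucose measured by glucometer before dosing and at 1, 2, 4, 6, 8, 12 and 24 h. Results as mean ± SEM, compared by ANOVA, t-test and Dunnett's test.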

Proteus vulgaris = test: Antibacterial activity against Proteus vulgaris NCIM 2813 after 24 hrs by NCCLS agar well diffusion method; assay type: functional; conditions: NCIM 2813, 24 h; procedure, shortened: as §1
Rattus norvegicus [2] = test: Antihyperglycemic activity in streptozotocin-induced type 2 diabetic Wistar albino rat assessed as reduction in plasma glucose level at 10 mg/kg, po by glucometer; assay type: functional; procedure, shortened: as §3
Micrococcus luteus = test: Antibacterial activity against Micrococcus luteus NCIM 2155 after 24 hrs by NCCLS agar well diffusion method; assay type: functional; conditions: NCIM 2155, 24 h; procedure, shortened: as §1
Bacillus subtilis = test: Antibacterial activity against Bacillus subtilis NCIM 2063 after 24 hrs by NCCLS agar well diffusion method; assay type: functional; conditions: NCIM 2063, 24 h; procedure, shortened: as §1
Escherichia coli = test: Antibacterial activity against Escherichia coli NCIM 2065 after 24 hrs by NCCLS agar well diffusion method; assay type: functional; conditions: NCIM 2065, 24 h; procedure, shortened: as §1
[3] = Toxicity in mouse assessed as changes in vital functions; assay type: organism-based; conditions: in vivo
Candida albicans = test: Antifungal activity against Candida albicans NCIM 3102 after 48 hrs by NCCLS agar well diffusion method; assay type: functional; conditions: NCIM 3102, 48 h; procedure, shortened: as §2
Bacillus pumilus = test: Antibacterial activity against Bacillus pumilus NCIM 2327 after 24 hrs by NCCLS agar well diffusion method; assay type: functional; conditions: NCIM 2327, 24 h; procedure, shortened: as §1
Rattus norvegicus [4] = test: Antihyperglycemic activity in po dosed streptozotocin-induced type 2 diabetic Wistar albino rat assessed as reduction in plasma glucose level by glucometer; assay type: functional, organism-based; procedure, shortened: as §3
Aspergillus oryzae = test: Antifungal activity against Aspergillus oryzae NCIM 643 after 48 hrs by NCCLS agar well diffusion method; assay type: functional; conditions: NCIM 643, 48 h; procedure, shortened: as §2
Rattus norvegicus [5] = test: Antihyperglycemic activity in streptozotocin-induced type 2 diabetic Wistar albino rat assessed as reduction in plasma glucose level at 30 mg/kg, po by glucometer; assay type: functional; procedure, shortened: as §3
Staphylococcus aureus = test: Antibacterial activity against Staphylococcus aureus NCIM 2079 after 24 hrs by NCCLS agar well diffusion method; assay type: functional; conditions: NCIM 2079, 24 h; procedure, shortened: as §1

Row | SMILES | EC50 (Artemia salina) [µg/mL] | MIC (Klebsiella pneumoniae) [µg/mL] | MIC (Pseudomonas aeruginosa) [µg/mL] | MIC (Aspergillus niger) [µg/mL] | MIC (Penicillium chrysogenum) [µg/mL] | Activity (Rattus norvegicus [1]) [mg/dL] | MIC (Proteus vulgaris) [µg/mL] | Activity (Rattus norvegicus [2]) [mg/dL] | MIC (Micrococcus luteus) [µg/mL] | MIC (Bacillus subtilis) [µg/mL] | MIC (Escherichia coli) [µg/mL] | MTD [3] [mg/kg] | MIC (Candida albicans) [µg/mL] | MIC (Bacillus pumilus) [µg/mL] | Activity (Rattus norvegicus [4]) | MIC (Aspergillus oryzae) [µg/mL] | Activity (Rattus norvegicus [5]) [mg/dL] | MIC (Staphylococcus aureus) [µg/mL]
1 | COc1ccc(C(=O)/C=C/c2ccc(/C=C3\SC(=O)NC3=O)cc2)cc1 | 16.2 (≈ 44.4 µM) | 64 (≈ 175 µM) | 64 (≈ 175 µM) | 128 (≈ 350 µM) | 128 (≈ 350 µM) | 48.71 | 64 (≈ 175 µM) | 33.88 | 64 (≈ 175 µM) | 64 (≈ 175 µM) | 32 (≈ 87.6 µM) | 2000 | 128 (≈ 350 µM) | 64 (≈ 175 µM) | Dose-dependent effect | 128 (≈ 350 µM) | 37.04 | 32 (≈ 87.6 µM)
2 | Nc1ccc(C(=O)/C=C/c2ccc(/C=C3\SC(=O)NC3=O)cc2)cc1 | 28.8 (≈ 82.2 µM) | 128 (≈ 365 µM) | 64 (≈ 183 µM) | 128 (≈ 365 µM) | 256 (≈ 731 µM) | 29.87 | 256 (≈ 731 µM) | 21.34 | 256 (≈ 731 µM) | 128 (≈ 365 µM) | 128 (≈ 365 µM) | 2000 | 128 (≈ 365 µM) | 128 (≈ 365 µM) | Dose-dependent effect | 128 (≈ 365 µM) | 24.72 | 128 (≈ 365 µM)
3 | CN(CCOc1ccc(CC2SC(=O)NC2=O)cc1)c1ccccn1 (stereo unspecified) [ROSIGLITAZONE] |  |  |  |  |  | 12.74 |  | 38.57 |  |  |  |  |  |  |  |  | 14.83 | 
4 | O=C1NC(=O)/C(=C/c2ccc(/C=C/C(=O)c3cccs3)cc2)S1 | 4 (≈ 11.7 µM) | 16 (≈ 46.9 µM) | 32 (≈ 93.7 µM) | 32 (≈ 93.7 µM) | 32 (≈ 93.7 µM) | 13.71 | 64 (≈ 187 µM) |  | 32 (≈ 93.7 µM) | 32 (≈ 93.7 µM) | 32 (≈ 93.7 µM) | 2000 | 32 (≈ 93.7 µM) | 16 (≈ 46.9 µM) | Dose-dependent effect | 32 (≈ 93.7 µM) | 11.66 | 32 (≈ 93.7 µM)
5 | Cc1ccc(O)c(C(=O)/C=C/c2ccc(/C=C3\SC(=O)NC3=O)cc2)c1 | 39.4 (≈ 108 µM) | 128 (≈ 350 µM) | 256 (≈ 701 µM) | 128 (≈ 350 µM) | 64 (≈ 175 µM) | 42.13 | 512 (≈ 1400 µM) | 31.76 | 512 (≈ 1400 µM) | 128 (≈ 350 µM) | 128 (≈ 350 µM) | 2000 | 128 (≈ 350 µM) | 256 (≈ 701 µM) | Dose-dependent effect | 64 (≈ 175 µM) | 37.03 | 256 (≈ 701 µM)
6 | O=C1NC(=O)/C(=C/c2ccc(/C=C/C(=O)c3cccc(Cl)c3)cc2)S1 | 24.8 (≈ 67.1 µM) | 64 (≈ 173 µM) | 32 (≈ 86.5 µM) | 64 (≈ 173 µM) | 64 (≈ 173 µM) | 21.83 | 32 (≈ 86.5 µM) | 11.71 | 64 (≈ 173 µM) | 64 (≈ 173 µM) | 64 (≈ 173 µM) | 2000 | 128 (≈ 346 µM) | 64 (≈ 173 µM) | Dose-dependent effect | 64 (≈ 173 µM) | 15.42 | 64 (≈ 173 µM)
7 | Nc1cccc(C(=O)/C=C/c2ccc(/C=C3\SC(=O)NC3=O)cc2)c1 | 33.2 (≈ 94.7 µM) | 256 (≈ 731 µM) | 128 (≈ 365 µM) | 64 (≈ 183 µM) | 256 (≈ 731 µM) | 21.66 | 256 (≈ 731 µM) | 12.14 | 256 (≈ 731 µM) | 256 (≈ 731 µM) | 64 (≈ 183 µM) | 2000 | 256 (≈ 731 µM) | 256 (≈ 731 µM) | Dose-dependent effect | 128 (≈ 365 µM) | 15.36 | 256 (≈ 731 µM)
8 | O=C1NC(=O)/C(=C/c2ccc(/C=C/C(=O)c3ccccn3)cc2)S1 | 30.3 (≈ 90 µM) | 64 (≈ 190 µM) | 128 (≈ 381 µM) | 64 (≈ 190 µM) | 128 (≈ 381 µM) | 43.72 | 64 (≈ 190 µM) | 22.78 | 32 (≈ 95.1 µM) | 128 (≈ 381 µM) | 64 (≈ 190 µM) | 2000 | 64 (≈ 190 µM) | 64 (≈ 190 µM) | Dose-dependent effect | 64 (≈ 190 µM) | 34.68 | 64 (≈ 190 µM)
9 | CC(=O)N1CCN(c2ccc(OCC3COC(Cn4ccnc4)(c4ccc(Cl)cc4Cl)O3)cc2)CC1 (stereo unspecified) [KETOCONAZOLE] |  |  |  | 16 (≈ 30.1 µM) | 16 (≈ 30.1 µM) |  |  |  |  |  |  |  | 16 (≈ 30.1 µM) |  |  | 16 (≈ 30.1 µM) |  | 
10 | O=C1NC(=O)/C(=C/c2ccc(/C=C/C(=O)c3ccccc3O)cc2)S1 | 41.4 (≈ 118 µM) | 512 (≈ 1460 µM) | 256 (≈ 729 µM) | 512 (≈ 1460 µM) | 512 (≈ 1460 µM) | 14.44 | 512 (≈ 1460 µM) |  | 512 (≈ 1460 µM) | 512 (≈ 1460 µM) | 256 (≈ 729 µM) | 2000 | 512 (≈ 1460 µM) | 512 (≈ 1460 µM) | Dose-dependent effect | 512 (≈ 1460 µM) |  | 256 (≈ 729 µM)
11 | COc1cc([C@@H]2c3cc4c(cc3[C@H](O)[C@H]3COC(=O)[C@H]23)OCO4)cc(OC)c1OC [PODOFILOX] | 3.61 (≈ 8.71 µM) |  |  |  |  |  |  |  |  |  |  |  |  |  |  |  |  | 
12 | O=C1NC(=O)/C(=C/c2ccc(/C=C/C(=O)c3ccccc3)cc2)S1 | 44.7 (≈ 133 µM) | 512 (≈ 1530 µM) | 256 (≈ 763 µM) | 512 (≈ 1530 µM) | 512 (≈ 1530 µM) | 15.61 | 512 (≈ 1530 µM) |  | 512 (≈ 1530 µM) | 256 (≈ 763 µM) | 256 (≈ 763 µM) | 2000 | 512 (≈ 1530 µM) | 256 (≈ 763 µM) | Dose-dependent effect | 512 (≈ 1530 µM) | 11.51 | 512 (≈ 1530 µM)
